Screening data deposited in PubChem BioAssay by several laboratories.
Hits are enriched below; roughly 1.3% of the tested compounds scored in any of these assays.
Diaphorase act: activates diaphorase or chemically reduces, flagging diaphorase assay artifacts; 190,000 tested, 0.005% active; Diaphorase/resazurin coupled assay, resorufin fluorescence, 16 min; stronger effect = higher value; 1 = vehicle wells, 0 = NADH-free wells; AID 1229; activation factor at 20 µM;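 active means diaphorase activity raised at least twofold by the compound at 20 µM; inactive means activation factor below 2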
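test system = bacterial diaphorase enzyme (C. kluyveri) | quantity = enzyme 0.07 U/mL final | reagent = NADH substrate 0.114 mM plus resazurin dye 0.1 mM, final | incubation = 16 min enzyme reaction, ambient temperature | buffer or medium = HEPES pH 7.4 buffer with MgCl2 and Tween 20 | signal = fluorescence of resorufin, 544 nm excitation, 590 nm emission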
PfG6PD inh: PfG6PD (Plasmodium falciparum) enzyme inhibition; PfGluPho enzyme, NADPH resazurin-diaphorase fluorescence; inhibition, % at 20 µM; 350,000 tested, 0.78% active;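 active means inhibition reaching at least a set limit at 20 µM in the primary screen, cut at about 59% in these data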;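 further: 0% = DMSO wells with substrate and 100% = DMSO wells lacking glucose-6-phosphate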
Tb hexokinase: T. brucei hexokinase 1 inhibition. 220,000 tested, 0.11% active. recombinant TbHK1, G6PDH-coupled NADH A340. inhibition, % at 10 µM;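 active means inhibition of 50% or more in the single-dose primary screen; inactive means inhibition below 50%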
HKDC1 inhibitor: inhibitors of human hexokinase HKDC1 | recombinant HKDC1, G6PDH/diaphorase resazurin coupled fluorescence | Q2TB90 | inhibition, % at 20 µM | 340,000 tested, 0.16% active | AID 493160;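 active means inhibition above about 35% when tested at 20 µM, limit read from the data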;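 further: plate controls were DMSO wells with enzyme for no effect and DMSO wells lacking enzyme for full effect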
Target sequence (Q2TB90 whole entry, looked up): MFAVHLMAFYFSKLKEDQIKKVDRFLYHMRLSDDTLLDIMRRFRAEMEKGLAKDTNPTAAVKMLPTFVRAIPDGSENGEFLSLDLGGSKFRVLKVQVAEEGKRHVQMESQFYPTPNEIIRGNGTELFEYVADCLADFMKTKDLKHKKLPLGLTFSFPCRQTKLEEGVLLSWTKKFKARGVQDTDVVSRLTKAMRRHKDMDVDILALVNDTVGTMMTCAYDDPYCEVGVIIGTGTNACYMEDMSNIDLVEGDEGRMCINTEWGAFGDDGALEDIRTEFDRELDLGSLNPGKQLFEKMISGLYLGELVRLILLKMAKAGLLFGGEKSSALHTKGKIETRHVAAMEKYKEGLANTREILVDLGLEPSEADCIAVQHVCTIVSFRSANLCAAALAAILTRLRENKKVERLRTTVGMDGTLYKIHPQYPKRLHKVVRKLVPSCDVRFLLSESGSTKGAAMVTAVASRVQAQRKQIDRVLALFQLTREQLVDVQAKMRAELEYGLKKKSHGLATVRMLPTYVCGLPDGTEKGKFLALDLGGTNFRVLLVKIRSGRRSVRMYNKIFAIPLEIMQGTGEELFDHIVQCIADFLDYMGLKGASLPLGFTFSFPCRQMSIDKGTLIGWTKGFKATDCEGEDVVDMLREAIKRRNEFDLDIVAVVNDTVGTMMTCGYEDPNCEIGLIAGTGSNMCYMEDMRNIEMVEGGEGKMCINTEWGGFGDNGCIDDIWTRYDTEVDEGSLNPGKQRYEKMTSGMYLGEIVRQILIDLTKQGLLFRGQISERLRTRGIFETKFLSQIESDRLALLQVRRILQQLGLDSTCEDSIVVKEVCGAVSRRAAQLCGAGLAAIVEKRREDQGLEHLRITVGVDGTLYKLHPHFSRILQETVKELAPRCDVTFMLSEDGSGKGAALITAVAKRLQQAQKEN
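Test system: HK5 enzyme. Quantity: 5 µg/mL HK5 final. Reagent: glucose and ATP substrates. Schedule: 90 min reaction incubation at room temperature, dark. Technique: resazurin-to-resorufin fluorescence via G6PDH and diaphorase coupling, 525/613 nm. Control set: DMSO wells with and without enzyme mix.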
G6PDH counter: L. mesenteroides G6PDH inhibition counter-screen; AID 1020; 200,000 tested, 0.12% active; inhibition, % at 5 µM; Purified L. mesenteroides G6PDH, diaphorase/resazurin coupled fluorescence, 45 min; in the data active means inhibition above about 50%
Diaphorase inh: diaphorase inhibition or chemical oxidation counter-screen. 190,000 tested, 0.69% active. diaphorase resazurin-to-resorufin fluorescence, NADH, 16 min; bacterial (C. kluyveri) enzyme, not human. inhibition, % at 20 µM;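 active means primary screen inhibition at 20 µM above a set limit, cut at about 50% in these data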;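 further: plate controls were DMSO with full reaction for no effect and wells lacking NADH for full effect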
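material = Clostridium kluyveri diaphorase enzyme | amount = 0.14 U/mL diaphorase, enzyme working solution | schedule = incubation 16 min, room temperature | detection = fluorescence of resorufin formed from resazurin, Ex 544/Em 590 nm | benchmarks = positive control minus NADH, DMSO neutral control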
HKDC1 act conf2: HKDC1 (human) activation, single-dose confirmed. shares compounds with HKDC1 inhibitor. recombinant HKDC1, G6PDH/diaphorase resazurin fluorescence; stronger effect = lower value. inhibition, % at 20 µM. 740 tested, 14% active;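 active means inhibition at or below a set negative limit, negative inhibition meaning the enzyme was activated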
PfG6PD confirm: confirmation of Plasmodium falciparum G6PD inhibitors | recombinant PfGluPho, NADPH-diaphorase-resazurin fluorescence | inhibition, % at 20 µM | shares compounds with PfG6PD inh | AID 504753 | 2,400 tested, 34% active;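 active means inhibition of at least 50% at 20 µM in any single replicate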;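 further: 0% = DMSO with substrate and 100% = DMSO lacking glucose-6-phosphate substrate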
Diaphorase 10uM: inhibits diaphorase or oxidizes, flagging false PfG6PD hits | inhibition, % at 20 µM | shares compounds with PfG6PD inh | AID 504862 | 820 tested, 39% active | diaphorase-coupled resazurin reduction, fluorescence, NADPH 10 uM;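 active means average inhibition reaching 50% or more with the compound at 20 µM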;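 further: resorufin red fluorescence formed as diaphorase reduces resazurin using NADPH; 0% = DMSO with enzyme and 100% = DMSO without enzyme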
Diaph ctr 30uM: diaphorase inhibition or oxidation at 30 uM NADPH; inhibition, % at 20 µM; AID 504863; 820 tested, 29% active; Diaphorase/resazurin coupled assay, resorufin fluorescence; shares compounds with PfG6PD inh;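 active means inhibition averaging 50% or more, tested at 20 µM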;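 further: 0% = DMSO with enzyme and 100% = DMSO wells lacking diaphorase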
An asterisk follows results filed as active; · = no result shown.

SMILES	Diaphorase act	PfG6PD inh	Tb hexokinase	HKDC1 inhibitor	G6PDH counter	Diaphorase inh	PfG6PD confirm	others
COc1cc2c(cc1OC)-c1c(OC)c(OC)c(OC)c3ccnc(c13)C2=O	0.5	47.8	-12.3	49.5*	18.9	54.6*	·	HKDC1 act conf2=57.5
O=[N+]([O-])c1[nH]cnc1Br	·	-11.3	·	2.0	·	·	·
COc1cc(/C=N/NC(=O)Cn2c([N+](=O)[O-])cnc2C)ccc1OC(=O)N(C)C	0.9	2.7	-15.5	-2.8	8.8	9.6	·
CC(C)Nc1ccc(Nc2ccccc2)cc1	·	106.2*	·	10.9	·	·	52.1*	Diaphorase 10uM=-0.9;Diaph ctr 30uM=8.3
COCCNC(=O)c1c(N)n(Cc2ccco2)c2nc3ccccc3nc12	0.7	59.9*	-21.2	0.5	6.0	32.2	-2.4
CN1CCN(C(=O)COc2ccc(S(=O)(=O)Nc3ccc(Cl)cc3)cc2)CC1	·	3.9	·	·	·	·	·
C=CCNC(=O)c1c(N)n(Cc2ccco2)c2nc3ccccc3nc12	0.7	31.7	-14.1	4.7	-0.1	30.1	·
COc1ccc(-c2ccc(OC)c(OC)c2OC)cc1	·	8.8	·	-2.4	·	·	·
COC(=O)C[C@]1(C(=O)OC)CN(C#N)N(c2ccc(Cl)cc2)C12c1ccccc1-c1ccccc12	0.8	22.2	-7.7	86.9*	3.8	15.9	·	HKDC1 act conf2=62.4
CC1(C)OC1COc1c2occc2cc2ccc(=O)oc12 (centres undefined)	0.9	6.0	-12.9	2.1	12.3	5.9	·
O=C1NC(=S)NC(=O)C1=Cc1c(Cl)cccc1Cl	·	29.5	·	6.0	·	·	·
O=C1NC(=O)C(=Cc2ccc(-c3ccccc3[N+](=O)[O-])o2)C(=O)N1	·	87.9*	-30.4	3.6	·	·	76.0*	Diaphorase 10uM=15.7;Diaph ctr 30uM=4.7
COc1ccc(CCn2c(O)c(C=NCc3ccc4c(c3)OCO4)c(=O)[nH]c2=O)cc1OC	0.8	10.7	1.7	3.3	11.4	23.0	·
Cc1cc(/C=C2\C(=O)NC(=O)N(c3ccccc3F)C2=O)c(C)n1-c1cc(C(=O)O)cc(C(=O)O)c1	·	-4.1	·	2.3	·	·	·
CC(=O)n1cc(C=C2C(=O)NC(=O)NC2=O)c2ccccc21	·	66.4*	·	3.9	·	·	-20.0
COc1cc2c(c(OC)c1OC)-c1ccc(O)cc1[C@@H](NC(C)=O)CC2	·	6.5	·	-1.9	·	·	·
COc1cc(C(CN)CC(=O)O)ccc1O (centres undefined)	·	-10.2	-9.2	6.7	·	·	·
O=c1[nH]sc2cc(F)ccc12	1	63.3*	6.2	-2.0	11.8	-1.7	52.5*	Diaphorase 10uM=-5.0;Diaph ctr 30uM=-9.3
CN1CCc2cc3c(c4c2C1Cc1ccccc1-4)OCO3 (centres undefined)	·	88.9*	·	32.1	·	·	24.2	HKDC1 act conf2=-1.0
COc1cc(CC2(CCc3ccncc3)C(=O)NC(=O)NC2=O)cc(OC)c1OC	0.8	-10.4	0.0	-8.5	6.5	15.1	·
CCCCCc1nc2c(c(=O)c3ccccc3n2C)c(=O)n1C1CCCCCC1	1.1	9.3	8.3	30.7	-22.3	-5.4	·	HKDC1 act conf2=17.4
COc1cc(/C=C/c2nc3ccccc3c(=O)n2-c2ccccc2O)ccc1O	·	84.3*	·	1.0	·	·	38.7
CC1=C(O)C(=O)C=C2C1=CC=C1C2(C)CCC2(C)C3CC(C)(C(=O)O)CCC3(C)CCC12C (centres undefined)	·	80.5*	·	27.3	·	·	71.1*	Diaphorase 10uM=-15.2;Diaph ctr 30uM=-16.0
O=C1C=C(N2CC2)c2ccccc2C1=O	·	99.7*	·	·	·	·	72.2*	Diaphorase 10uM=54.4*;Diaph ctr 30uM=63.2*
CN1CCc2cc(O)cc3c2[C@H]1Cc1ccc(O)c(O)c1-3	·	86.1*	·	0.8	·	·	83.1*	Diaphorase 10uM=24.5;Diaph ctr 30uM=6.2
SMILES	Diaphorase act	PfG6PD inh	Tb hexokinase	HKDC1 inhibitor	G6PDH counter	Diaphorase inh	PfG6PD confirm	others
O=C1NC(=S)NC(=O)C1=Cc1ccc(Br)s1	·	64.8*	·	5.9	·	·	84.0*	Diaphorase 10uM=-23.6;Diaph ctr 30uM=-15.6
CNC(=O)Oc1ccc(-c2cn3cc(Cl)ccc3n2)cc1	0.8	68.5*	-11.3	0.0	0.9	18.0	46.6
Cc1ccc(OP2(=O)Nc3cc(C)c(C)cc3S2)cc1 (centres undefined)	·	45.7	·	-40.7	·	·	·	HKDC1 act conf2=-22.8
C[C@]12CCC3C(CC[C@H]4C[C@@H](O)CC[C@]34C)C1CC[C@@H]2N (some centres undefined)	·	7.0	·	-5.0	·	·	·
CCCN1CCc2cc(O)cc3c2[C@H]1Cc1ccc(O)c(O)c1-3	·	86.2*	·	7.9	·	·	77.3*	Diaphorase 10uM=18.8;Diaph ctr 30uM=29.9
CCOC(=O)CC(SP1(=S)OCC2(CC=CCC2)CO1)C(=O)OCC (centres undefined)	·	15.1	·	-4.5	·	·	·
CC1=NN(c2ccccc2)C(=O)C1/C=C1/C(=O)NC(=O)N(c2cccc(C)c2)C1=O (centres undefined)	0.8	·	-5.5	·	-3.0	24.9	·
NS(=O)(=O)c1ccc(-c2ccc(C=C3C(=O)NC(=O)NC3=O)o2)cc1	·	77.7*	·	2.0	·	·	80.4*	Diaphorase 10uM=6.6;Diaph ctr 30uM=2.5
COc1ccc(-c2cc(=NCC(=O)O)c3ccccc3o2)cc1	·	-1.6	·	-1.0	·	·	·
CC1CCN(CC(=O)c2cccc(C(F)(F)F)c2)CC1	·	1.8	·	-2.5	·	·	·
O=C1NC(=O)C(=Cc2csc3ccccc23)C(=O)N1	·	65.2*	1.9	3.0	·	·	31.4
CNS(=O)(=O)c1ccc(-c2ccc(C=C3C(=O)NC(=O)NC3=O)o2)cc1	·	80.6*	·	2.6	·	·	54.9*	Diaphorase 10uM=-12.4;Diaph ctr 30uM=-15.6
N#CC1c2ccccc2-n2nncc2CN1C(=O)CCc1ccccc1 (centres undefined)	·	-10.6	·	1.0	·	·	·
O=C1NC(=O)C(=Cc2ccc(-c3cc(Cl)ccc3[N+](=O)[O-])o2)C(=O)N1	0.7	69.2*	-11.1	23.2	-4.0	27.1	24.8
CCCCCc1nc2ccccc2c(=O)n1-c1ccccc1[N+](=O)[O-]	0.8	3.1	30.4	-6.5	8.1	24.9	·
COC(=O)C1=C(c2cccc(OCc3ccccc3)c2)C[C@@H]2CC[C@H]1N2C(=O)NCc1ccc2[nH]ccc2c1	·	0.0	·	5.2	·	·	·
CC(C)=CCOc1c2occc2cc2ccc(=O)oc12	0.7	67.7*	-5.2	6.0	18.1	25.5	44.7
